Screens from PubChem BioAssay.
These entries were drawn from the full list.
Apaf1 activ = activators of human Apaf-1 apoptosome; Apaf-1 apoptosome caspase-3 activation, DEVD-Rh110 fluorescence; hits give low values; activity change, negative = activation, % at 20 µM; hit rate 0.31% among 330,000;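 active = activity change at or below -40% at 20 µM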
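System: Reconstituted apoptosome of Apaf-1, cytochrome c, caspase-9, procaspase-3 | Reagent: dATP, cytochrome c, and (Z-DEVD)2-Rh110 caspase-3 substrate | Times: 30 min compound preincubation and 50 min reaction, both room temperature | Detection: Caspase-3-released Rh110 fluorescence, 540 nm emission, 480 nm excitation | Measure: Caspase-3 activity via Apaf-1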
Rh110 interf act = counter-screen for Apaf-1 activators: fluorescence interference. shares compounds with Apaf1 activ. fluorescence interference (activity change), % at 20 µM, hits read low. 980 tested, under 10 active. Rh110 fluorescence interference, quenched caspase reaction, Ex480/Em540;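 active = mean activity change at or below -40% when tested at 20 µM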
Apaf-1 act conf2 = confirmation of human Apaf-1 activators | reconstituted apoptosome caspase-3 activity, DEVD-Rh110 fluorescence; hits give low values | AID 504617 | activity change, negative = activation, % at 20 µM | hit rate 5% among 980 | shares compounds with Apaf1 activ;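 active = mean activity change at or below -40%, meaning activation of 40% or more, at 20 µM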
Apaf1 act interf = Apaf-1 activator counter-screen fluorescence artifact; shares compounds with Apaf1 activ; fluorescence interference counterscreen, Apaf-1 activator assay; EC50, µM; 55 tested, under 10 active; AID 588592; call rule not given here
Numbers without * were called inactive; / = no result shown.

SMILES	Apaf1 activ	Rh110 interf act	Apaf-1 act conf2	others
O=C(Cn1cc2c(n1)CCCC2)NCCCN1CCCC1	41	/	/
CC1=NN(c2ccc(C)c(C)c2)C(=O)/C1=C/c1ccc2c(c1)n(C)c(=O)n2C	94	/	/
c1ccc2c(C[C@@H]3CNCCN3CCC34CC5CC(CC(C5)C3)C4)cccc2c1	66	/	/
Cc1cc(C)cc(NC(=O)C2CCN(S(C)(=O)=O)CC2)c1	-67*	1	0
CC(C)c1ccc(NC(=O)C2CC(=O)N(C3CCCC3)C2)cc1 (stereo unspecified)	-96*	4	4
COC(=O)CCC(=O)OC1(C)C(=O)C=C2C=C(C3CC3)N(C3CCCCC3)C=C2C1=O (stereo unspecified)	62	/	/
CC[C@@H](C)[C@@H]1CN([C@@H](C)CN2CCC[C@H]2CN2C(N)=NC[C@@H]2Cc2ccccc2)C(=N)N1CCc1ccc(Cl)c(Cl)c1	71	/	/
Cc1cccc(N2CCN(C(=O)c3ccc4nc(-c5ccco5)c(-c5ccco5)nc4c3)CC2C)c1 (stereo unspecified)	60	/	/
O=C(c1ccccc1)[C@@H]1[C@@H](C(=O)c2ccc(F)cc2)[C@@]2(C(=O)Nc3ccccc32)[C@H]2c3ccccc3C=CN12	64	/	/
O=C(O)c1ccc(NC2=C(N3CCOCC3)C(=O)c3ccccc3C2=O)cc1	68	/	/
O=C(O)c1cc(O)c2c(c1)[C@@H]([C@H]1c3cc(C(=O)O)cc(O)c3C(=O)c3c(O[C@@H]4O[C@H](CO)[C@@H](O)[C@H](O)[C@H]4O)cccc31)c1cccc(O[C@@H]3O[C@H](CO)[C@@H](O)[C@H](O)[C@H]3O)c1C2=O	99	/	/
Cc1cccc(C)c1NC(=O)CN1CCN(CCCC(c2ccc(F)cc2)c2ccc(F)cc2)CC1	51	/	/
COc1ccc(NC(=O)N2CCCC2C(=O)Nc2ccccc2)cc1 (stereo unspecified)	-41*	1	13
COC(=O)c1nn(-c2ccc(OC)cc2)c(=O)cc1NN	42	/	/
CC1=CC2=NC(=O)/C(=C/c3coc4ccc(Cl)cc4c3=O)C(=N)N2O1	-522*	-14	11
O=C(NCC(c1ccc(F)cc1)N1CCOCC1)c1cccnc1Sc1ccccc1 (stereo unspecified)	-57*	8	12
CCc1cc(CNC(=O)c2ccc(OC3CCN(CCc4ccccc4)CC3)cc2)on1	-41*	/	/
COCCNC(=O)CN(c1cccc(OC)c1)S(=O)(=O)c1ccc(C)cc1	57	/	/
NS(=O)(=O)Cc1noc2ccccc12	-79*	-4	7
C=C(C)C(=O)Nc1cccc(C2=NOC3(C2)C[C@@H](C(N)=O)N(C(=O)/C(C)=C/C)C3)c1 (stereo partly specified)	-288*	-1	-120*	Apaf1 act interf=>100
c1ccc(CN(CC2=NCCN2)c2ccccc2)cc1	-4	/	/
N#Cc1c(N)n(-c2ccccc2N)c2nc3ccccc3nc12	69	/	/
C#CCOCCOCCOCCNc1nc(N2CCN(C(=O)[C@H](CCCCN)n3cc([C@@H](N)[C@H](C)CC)nn3)CC2)nc(N2CCN(C(=O)[C@H](CCCCN)n3cc([C@@H](N)CC(N)=O)nn3)CC2)n1	44	/	/
Cc1ccc(NC(=O)CSc2nc3ccccc3c(=O)n2CCCN2CCCCC2)cc1C	55	/	/
Cn1ccnc1C(O)c1ccc(OCc2ccccc2)cc1 (stereo unspecified)	-355*	7	1
SMILES	Apaf1 activ	Rh110 interf act	Apaf-1 act conf2	others
COc1cccc(C(=O)NN2C(=S)N(c3ccccc3)C(=O)C2CC(N)=O)c1 (stereo unspecified)	-83*	-8	11
CC(C)(C)c1cc(C(=O)N2CCN(c3ncccn3)CC2)ccn1	-50*	5	14
Cc1ccc(N(C)S(=O)(=O)c2cccc(C(=O)Nc3ccc(C)cn3)c2)cc1	45	/	/
N#Cc1c(N(CCO)CCO)nc(N)c2c(N)nc3c(c12)CC(=O)N3Cc1cccs1	73	/	/
CCOC(=O)c1cnn(-c2c(Cc3ccccc3)c(C)nc3c(-c4ccccc4)c(C)nn23)c1N	62	/	/
CC(Cn1nnc2ccccc21)C(=O)O (stereo unspecified)	-107*	15	-14
COC(=O)c1ccc(N2CC3CNC(=O)C2(C(=O)OC)N3C)cc1 (stereo unspecified)	-6	/	/
Cc1ccc(S(=O)(=O)C(C#N)c2nc3ccccc3nc2N2CCCC2)cc1 (stereo unspecified)	77	/	/
CCN1CCN(CCCNC(=O)c2ccc(/C=C3/Oc4ccccc4N(Cc4cccc(C)c4)C3=O)cc2)CC1	47	/	/
O=C1C=C(Nc2ccccc2)c2ccccc2C1=O	92	/	/
O=C(c1ccccc1)C(O)c1ccccc1 (stereo unspecified)	-41*	4	4
Cc1cccc(C)c1NC(=O)Cn1cc(C=O)c2ccccc21	-251*	0	-43*	Apaf1 act interf=>100
O=C1C(O)=C(O)C(=O)c2ccccc21	92	/	/
CCN(Cc1ccccc1)C(=O)c1cccc(S(=O)(=O)N2CCN(c3ccc(F)cc3)CC2)c1	42	/	/
COC(=O)/C(=C/Nc1ccc(O)cc1)[N+](=O)[O-]	91	/	/
CCCCCc1cc(=O)oc2c(C(CCN3CCCCC3)c3ccc4c(c3)OCO4)c(OC)cc(OC)c12 (stereo unspecified)	66	/	/
CC(C)(C)c1cc(C(=O)N/N=C/c2ccc(-c3ccccc3[N+](=O)[O-])o2)n[nH]1	42	/	/
C[C@H](CO)N1C[C@H](C)[C@@H](CN(C)Cc2ccc(Cl)c(Cl)c2)Oc2c(NC(=O)CCC(F)(F)F)cccc2C1=O	46	/	/
CC(C)COCC(CN(Cc1ccccc1)c1ccccc1)N1CCCC1 (stereo unspecified)	49	/	/
COc1ccc(/C=N/Nc2cc(N(C)C)nc(N(C)C)n2)cc1	97	/	/
C[C@H](O)CC(=O)O	-8	/	/
Cc1c(Cl)cnc(NC(=O)COC(=O)c2ccc([N+](=O)[O-])s2)c1Cl	40	/	/
Cc1cc2cc(C(c3nnnn3Cc3ccco3)N3CCc4ccccc4C3)c(=O)[nH]c2cc1C (stereo unspecified)	41	/	/
COCCn1c(=S)[nH]c2cc(OC)c(OC)cc2c1=O	-93*	2	7
c1ccc(-c2sc3ccccc3c2-c2ccc(OCCN3CCCCC3)cc2)cc1	52	/	/
SMILES	Apaf1 activ	Rh110 interf act	Apaf-1 act conf2	others
COc1cc2sc(-c3ccccc3OC)c(-c3ccc(OCCN4CCCCC4)cc3)c2cc1OC	66	/	/
COc1ccc(CN(C)C(C)C(=O)Nc2ccc(S(=O)(=O)N3CCCC3)cc2)c(OC)c1OC (stereo unspecified)	-83*	/	/
CC1=NN(c2ccccc2)C(=O)/C1=C/c1ccc[nH]1	-138*	3	12
CCC(=O)N(CC)C1=C(O)c2ccccc2C(=O)C1=O	55	/	/
COc1ccc(C2=C(CN(C)C)C(c3ccccc3)c3ccccc3O2)cc1 (stereo unspecified)	12	/	/
Cc1ccc(CNC(=O)CN(C)S(=O)(=O)c2cnc[nH]2)cc1	-237*	1	10
CCCNC(=O)OC[C@H]1O[C@H](CCO/N=C(\C)CCN2CCc3nc(-c4ccccc4)c(-c4ccccc4)cc3C2)C=C[C@@H]1Oc1ccc(OC)cc1	53	/	/
COc1cccc(NC(=O)c2cc(C(=O)Nc3cccc(OC)c3)n(C)n2)c1	41	/	/
CN1Cc2c(N3CCOCC3)nc3sc(C(=O)c4ccc(Br)cc4)c(N)c3c2CC1(C)C	56	/	/
O=C(CCN1CCOCC1)N1CCCC(Nc2ccc(F)cc2)C1 (stereo unspecified)	-56*	3	5
